Measured values collected from several papers.
Compare with care: the assays were run in different laboratories.
ALK: ALK tyrosine kinase receptor (ALK, Homo sapiens, UniProt Q9UM73)

SMILES | target | assay | setting | measurement | result
Cn1cncc1[C@](O)(COc1ccc(C#N)cc1-c1ccc(OC(F)(F)F)cc1)c1ccc(C#N)cc1 | ALK tyrosine kinase receptor (ALK, Homo sapiens, UniProt Q9UM73, C1156Y) | cell-free assay, competition with immobilised ligand | 1 µM | remaining binding | 92%
Nc1ncc(-c2nc(N3CCOCC3)nc(N3CCOCC3)n2)c(C(F)F)n1 | ALK tyrosine kinase receptor (ALK, Homo sapiens, UniProt Q9UM73, L1196M) | cell-free assay, competition with immobilised ligand | 10 µM | remaining binding | 44%
Cc1nn(C)cc1-c1nc2c(N3CCN(Cc4ccc(Cl)cc4)CC3)c(Cl)cnc2[nH]1 | ALK | binding, competition with immobilised ligand | 1 µM | remaining binding | 100%
C#Cc1n[nH]c2c(-c3cn(C(C)c4ccccn4)c(=O)[nH]c3=O)cc(F)cc12 (stereo not drawn) | ALK | enzyme activity, inhibitor | 1 µM | inhibition | 11.2%
CC(C)(C)c1cc(C=C(C#N)C#N)cc(Br)c1O | ALK | enzyme activity, inhibitor | 0.5 µM | remaining activity | 97.9%
C#Cc1n[nH]c2c(-c3cn([C@@H](C)c4ccccc4)c(=O)[nH]c3=O)cc(F)cc12 | ALK | enzyme activity, inhibitor | 0.1 µM | inhibition | 7.7%
O=c1[nH]c2ccccc2n1C1CCN(Cc2ccc(-c3[nH]c4cc5ncnc5cc4nc3-c3ccccc3)cc2)CC1 | ALK | cell-free assay | 0.5 µM | remaining signal | 106%
COc1cc(Nc2ncc(F)c(Nc3ccc4c(n3)NC(=O)C(C)(C)O4)n2)cc(OC)c1OC | ALK | binding, competition with immobilised ligand | 10 µM | inhibition | 99%
COc1ncccc1-c1cnn2ccc(N3CCN(C(=O)OC(C)C)CC3)nc12 | ALK | binding, competition with immobilised ligand | 1 µM | remaining binding | 100%
